Measurements published in ChEMBL document CHEMBL4190239, “A novel structural class of coumarin-chalcone fibrates as PPARα/γ agonists with potent antioxidant activities: Design, synthesis, biological evaluation and molecular docking studies” (Eur J Med Chem, 2017).

Assays:
[1] = target: T1, Peroxisome proliferator-activated receptor alpha (Homo sapiens, UniProt Q07869); test: Agonist activity at GAL4-fused PPARalpha LBD (unknown origin) expressed in HEK293 cells assessed as receptor transactivation after 18 hrs by dual luciferase reporter gene assay; assay type: cell-based
T1 sequence (Q07869 whole entry): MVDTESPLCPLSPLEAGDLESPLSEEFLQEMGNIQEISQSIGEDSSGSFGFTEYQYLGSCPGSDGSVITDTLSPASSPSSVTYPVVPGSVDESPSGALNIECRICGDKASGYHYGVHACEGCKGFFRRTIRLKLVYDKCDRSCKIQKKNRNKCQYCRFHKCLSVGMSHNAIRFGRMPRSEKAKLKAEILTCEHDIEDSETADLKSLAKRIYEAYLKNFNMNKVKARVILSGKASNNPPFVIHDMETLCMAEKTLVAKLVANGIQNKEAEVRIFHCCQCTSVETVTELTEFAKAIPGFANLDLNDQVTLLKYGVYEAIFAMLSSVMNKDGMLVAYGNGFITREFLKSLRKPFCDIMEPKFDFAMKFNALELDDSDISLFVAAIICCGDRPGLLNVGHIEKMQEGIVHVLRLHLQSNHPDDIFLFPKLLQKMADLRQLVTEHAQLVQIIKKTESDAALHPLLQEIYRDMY

[2] = target: T2, Peroxisome proliferator-activated receptor gamma (Homo sapiens, UniProt P37231); test: Agonist activity at GAL4-fused PPARgamma LBD (unknown origin) expressed in HEK293 cells assessed as receptor transactivation after 18 hrs by dual luciferase reporter gene assay; assay type: cell-based
T2 sequence (P37231 whole entry): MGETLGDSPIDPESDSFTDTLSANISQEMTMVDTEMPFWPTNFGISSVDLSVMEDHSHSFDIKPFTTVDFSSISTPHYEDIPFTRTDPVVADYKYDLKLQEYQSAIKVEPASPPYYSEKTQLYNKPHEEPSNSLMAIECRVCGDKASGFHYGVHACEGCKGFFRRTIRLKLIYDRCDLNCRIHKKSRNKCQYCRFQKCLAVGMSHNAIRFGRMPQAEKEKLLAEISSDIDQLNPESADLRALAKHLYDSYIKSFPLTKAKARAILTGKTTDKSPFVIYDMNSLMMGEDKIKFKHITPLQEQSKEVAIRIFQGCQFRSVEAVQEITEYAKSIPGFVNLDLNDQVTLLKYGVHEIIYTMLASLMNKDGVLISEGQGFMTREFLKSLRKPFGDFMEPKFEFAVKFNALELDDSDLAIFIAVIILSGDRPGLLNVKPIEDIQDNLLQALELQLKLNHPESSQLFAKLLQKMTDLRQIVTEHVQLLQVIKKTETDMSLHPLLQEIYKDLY

[3] = Antioxidant activity assessed as ABTS radical scavenging activity after 30 mins; assay type: functional
[4] = target: T3, Peroxisome proliferator-activated receptor gamma (Homo sapiens) (UniProt P37231); test: Agonist activity at GAL4-fused PPARgamma LBD (unknown origin) expressed in HEK293 cells assessed as receptor transactivation at 10 uM after 18 hrs by dual luciferase reporter gene assay; assay type: cell-based
T3 sequence (whole entry): T2 sequence (P37231 whole entry)
Method in brief: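 HEK293 grown in DMEM/10% FBS to 70–80% confluence, plated, switched to FCS-free medium, transiently transfected per well with GAL4-PPARγLBD plasmid (30 ng), reporter (50 ng), renilla normalization vector (20 ng) and pGEM carrier (40 ng). Ligand added 8 h post-transfection for 18 h; firefly and renilla luciferase read by dual-luciferase kit; activation expressed as fold.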

## CCOC(=O)C(C)(C)Oc1ccc(C(=O)C2Cc3ccccc3OC2=O)cc1 (stereo not given)
[1]; hek293
  EC50: Not Active
[2]; read-out: EC50
  EC50: 39.7 µM
[3]
  IC50: 9.4 µM

## CCOC(=O)C(C)(C)Oc1ccc(C(=O)c2cc3cc([N+](=O)[O-])ccc3oc2=O)cc1
[1]; read-out: EC50
  EC50: 6.99 µM
[2]; read-out: EC50
  EC50: 0.91 µM
[3]
  IC50: 18.6 µM

## CCOC(=O)C(C)(C)Oc1ccc(C(=O)c2cc3c(ccc4ccccc43)oc2=O)cc1
[4]
  fold change (FC): 0.83
[3]
  IC50: > 100 µM

## CCOC(=O)C(C)(C)Oc1ccc(C(=O)c2cc3cc(C(C)(C)C)cc(C(C)(C)C)c3oc2=O)cc1
[4]
  fold change (FC): 0.81
[3]
  IC50: > 100 µM

## CCOC(=O)C(C)(C)Oc1ccc(C(=O)c2cc3ccccc3oc2=O)cc1
[1]; read-out: EC50
  EC50: 12.7 µM
[2]; read-out: EC50
  EC50: 5.19 µM
[3]
  IC50: > 100 µM

## CCOC(=O)C(C)(C)Oc1ccc(C(=O)C2Cc3cc(C)ccc3OC2=O)cc1 (stereo not given)
[4]
  fold change (FC): 0.8
[3]
  IC50: 10.3 µM

## CCOC(=O)C(C)(C)Oc1ccc(C(=O)c2cc3cc(F)ccc3oc2=O)cc1
[1]; hek293
  EC50: Not Active
[2]; hek293
  EC50: Not Active
[3]
  IC50: > 100 µM

## CCOC(=O)C(C)(C)Oc1ccc(C(=O)c2cc3cc(C)ccc3oc2=O)cc1
[4]
  fold change (FC): 1.01
[3]
  IC50: 8.51 µM

## CC(C)(Oc1ccc(C(=O)c2cc3ccccc3oc2=O)cc1)C(=O)O
[1]; read-out: EC50
  EC50: 11 µM
[2]; read-out: EC50
  EC50: 3.67 µM
[3]
  IC50: > 100 µM

## CCOC(=O)C(C)(C)Oc1ccc(C(=O)c2cc3cc(N)ccc3oc2=O)cc1
[1]; hek293
  EC50: Not Active
[2]; hek293
  EC50: Not Active
[3]
  IC50: > 100 µM

## CCOC(=O)C(C)(C)Oc1ccc(C(=O)C2Cc3c(ccc4ccccc34)OC2=O)cc1 (stereo not given)
[4]
  fold change (FC): 1.05
[3]
  IC50: 15 µM

## CC(C)(Oc1ccc(C(=O)c2cc3c(ccc4ccccc43)oc2=O)cc1)C(=O)O
[1]; hek293
  EC50: Not Active
[2]; read-out: EC50
  EC50: 56.7 µM
[3]
  IC50: > 100 µM

## CCOC(=O)C(C)(C)Oc1ccc(C(=O)C2Cc3cc(OC)c(OC)cc3OC2=O)cc1 (stereo not given)
[4]
  fold change (FC): 0.9
[3]
  IC50: 17.1 µM

## CCOC(=O)C(C)(C)Oc1ccc(C(=O)c2cc3cc(OC)c(OC)cc3oc2=O)cc1
[4]
  fold change (FC): 1.01
[3]
  IC50: > 100 µM

## Cc1ccc2oc(=O)c(C(=O)c3ccc(OC(C)(C)C(=O)O)cc3)cc2c1
[4]
  fold change (FC): 1.04
[3]
  IC50: > 100 µM

## CCOC(=O)C(C)(C)Oc1ccc(C(=O)c2cc3cc(Cl)ccc3oc2=O)cc1
[4]
  fold change (FC): 0.95
[3]
  IC50: > 100 µM

## Cc1c(C)c2c(c(C)c1O)CCC(C)(C(=O)O)O2 (stereo not given) [TROLOX]
[3]
  IC50: 24.8 µM
